Laboratory results as given in ChEMBL document CHEMBL5678806, “NMS-P937, an orally available, specific small-molecule polo-like kinase 1 inhibitor with antitumor activity in solid and hematologic malignancies” (Mol Cancer Ther, 2012).
Activity calls are given as the source filed them. The calls are words filed in the database; no cut-off is given here.

Legend:
[1] = biological target: Serine/threonine-protein kinase PLK1 (Homo sapiens) (UniProt P53350); test: Inhibition of PLK1 in human A2780 cells assessed as increased Histone H3 phosphorylation on Ser10 by Western blotting analysis; type: cell-based
Chain of Serine/threonine-protein kinase PLK1 (Homo sapiens) (P53350 whole entry): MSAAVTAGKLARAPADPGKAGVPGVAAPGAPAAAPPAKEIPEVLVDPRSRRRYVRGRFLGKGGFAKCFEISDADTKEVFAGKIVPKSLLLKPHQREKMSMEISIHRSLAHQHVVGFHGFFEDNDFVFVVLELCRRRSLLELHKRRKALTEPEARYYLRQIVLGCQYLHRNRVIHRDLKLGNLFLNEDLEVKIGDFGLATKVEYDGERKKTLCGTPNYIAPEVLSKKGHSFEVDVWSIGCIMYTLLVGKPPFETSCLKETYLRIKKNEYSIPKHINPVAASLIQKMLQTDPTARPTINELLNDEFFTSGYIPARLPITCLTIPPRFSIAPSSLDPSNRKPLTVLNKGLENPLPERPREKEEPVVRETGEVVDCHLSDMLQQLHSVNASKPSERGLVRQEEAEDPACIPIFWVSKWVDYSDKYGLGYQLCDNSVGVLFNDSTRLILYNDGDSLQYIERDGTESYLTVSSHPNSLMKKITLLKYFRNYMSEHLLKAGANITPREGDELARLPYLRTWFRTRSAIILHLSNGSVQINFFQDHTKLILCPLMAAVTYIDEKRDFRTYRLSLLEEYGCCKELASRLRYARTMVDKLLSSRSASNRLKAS

[2] = tested on: A2780; test: Induction of cell cycle arrest in human A2780 cells assessed as accumulation of cells in G2/M phase by measuring Histone H3 phosphorylation on Ser10 incubated for 24 hrs by Western blotting analysis; type: functional, cell-based; settings: dose 0.02-0.2 µmol/L
How it was run: (§1)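 A2780 ovarian carcinoma cells treated 24 h with a range of concentrations, with DMSO and nocodazole controls. 20 µg protein extract separated by SDS-PAGE and immunoblotted with chemiluminescent detection. Probed for total and phospho-Thr210 PLK1, phospho-Ser10 histone H3, phospho-Thr199 NPM and phospho-Tyr15 CDK1. Total NPM, tubulin and total CDK1 served as loading controls.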

[3] = tested on: A2780; test: Induction of cell cycle arrest in human A2780 cells assessed as accumulation of cells in G2/M phase by measuring upregulated PLK1 expression incubated for 24 hrs by Western blotting analysis; type: functional, cell-based; settings: dose 0.02-0.2 µmol/L; how it was run: as §1
[4] = tested on: A2780; test: Induction of cell cycle arrest in human A2780 cells assessed as accumulation of cells in G2/M phase by measuring NPM phosphorylation on Thr199 incubated for 24 hrs by Western blotting analysis; type: functional, cell-based; settings: dose 0.02-0.2 µmol/L; how it was run: as §1
[5] = tested on: A2780; test: Induction of cell cycle arrest in human A2780 cells assessed as accumulation of cells in G2/M phase by measuring PLK1 phosphorylation on Thr210 incubated for 24 hrs by Western blotting analysis; type: functional, cell-based; settings: dose 0.02-0.2 µmol/L; how it was run: as §1
[6] = tested on: A2780; test: Induction of cell cycle arrest in human A2780 cells assessed as accumulation of cells in G2/M phase by measuring CDK1 phosphorylation on Tyr15 incubated for 24 hrs by Western blotting analysis; type: functional, cell-based; settings: dose 0.02-0.2 µmol/L; how it was run: as §1
[7] = biological target: Serine/threonine-protein kinase PLK1 (Homo sapiens) (UniProt P53350); test: Inhibition of PLK1 in human A2780 cells assessed as decreased TCTP phosphorylation on Ser46 by Western blotting analysis; settings: time 1.0 hrs
[8] = biological target: Serine/threonine-protein kinase PLK1 (Homo sapiens) (UniProt P53350); test: Inhibition of PLK1 in human A2780 cells assessed as increased NPM phosphorylation on Thr199 by Western blotting analysis; type: cell-based
[9] = Antitumor activity against human Acute myeloid leukemic cell xenografted in nu/nu mouse assessed as increase in median survival time at 75 mg/kg, iv administered for 5 days and measured after 7 days in presence of NMS-P937 (reference value: 34 days); type: functional, Leukemia cell; settings: time 5 day
[10] = Antitumor activity against human Acute myeloid leukemic cell xenografted in nu/nu mouse assessed as increase in median survival time at 75 mg/kg, iv administered for 5 days and measured after 7 days (reference value: 34 days); type: functional, Leukemia cell; settings: time 5 day
[11] = tested on: HT-29; test: Antitumor activity against human HT-29 cells xenografted in nu/nu mouse assessed as tumor growth inhibition at 45 mg/kg, iv administered for 4 days relative to control; type: functional; settings: HT-29, 96 h, time 4 day, read-out: TGI

Row | inhibition [1] | inhibition [7] | inhibition [8] | SMILES | Activity [2] | Activity [3] | Activity [4] | Activity [5] | Activity [6] | Time [9] [days] | Time [10] [days] | inhibition in vivo at 45 mg/kg [11] [%]
1 | Active | Active | Active | COC(=O)Nc1nc2cc(C(=O)c3cccs3)ccc2[nH]1 | Active | Active | Active | Active | Active | – | – | –
2 | – | – | – | CCc1c2c(nc3ccc(OC(=O)N4CCC(N5CCCCC5)CC4)cc13)-c1cc3c(c(=O)n1C2)COC(=O)[C@]3(O)CC [IRINOTECAN] | – | – | – | – | – | 79 | 67 | 64
